{
  "source": "ChEMBL document CHEMBL1159309",
  "about": "“A prolyl endopeptidase-inhibiting benzofuran dimer from Polyozellus multiflex” (J Nat Prod, 2002)",
  "set-up_in_all_cases": "scale not given: the % may be the effect or the level left",
  "key": {"[1]": {"test": "Inhibition of elastase at 2.4 uM relative to control", "method_in_brief": "(§1)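 Enzyme assays run per supplier catalogue protocols, substrates as printed: […], elastase N-succinyl-Ala-Ala-Ala-pNA. Test sample given in MeOH; control received 10 µL MeOH in its place. Activity relative to solvent-treated control, mean of five data points with standard error of the mean.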"}, "[2]": {"test": "Inhibition of chymotrypsin at 97.6 uM relative to control", "method_in_brief": "as §1"}, "[3]": {"test": "Inhibition of trypsin at 2.4 uM relative to control", "method_in_brief": "as §1"}, "[4]": {"test": "Inhibition of chymotrypsin at 2.4 uM relative to control", "method_in_brief": "as §1"}, "[5]": {"test": "Inhibition of chymotrypsin at 12.2 uM relative to control", "method_in_brief": "as §1"}, "[6]": {"test": "Inhibition of elastase at 12.2 uM relative to control", "method_in_brief": "as §1"}, "[7]": {"test": "Inhibition of elastase at 97.6 uM relative to control", "method_in_brief": "as §1"}, "[8]": {"test": "Inhibition of trypsin at 97.6 uM relative to control", "method_in_brief": "as §1"}, "[9]": {"test": "Inhibition of trypsin at 12.2 uM relative to control", "method_in_brief": "as §1"}},
  "data": [
    {"smiles": "COC(=O)c1oc2cc(O)c(O)cc2c1-c1c(C(=O)OC)oc2cc(O)c(O)cc12", "values": [
      {"measurement": "Activity", "setting": "[1]", "value": 22, "unit": "%"},
      {"measurement": "Activity", "setting": "[2]", "value": 4, "unit": "%"},
      {"measurement": "Activity", "setting": "[3]", "value": 3.1, "unit": "%"},
      {"measurement": "Activity", "setting": "[4]", "value": 3.7, "unit": "%"},
      {"measurement": "Activity", "setting": "[5]", "value": 6.6, "unit": "%"},
      {"measurement": "Activity", "setting": "[6]", "value": 27.6, "unit": "%"},
      {"measurement": "Activity", "setting": "[7]", "value": 29, "unit": "%"},
      {"measurement": "Activity", "setting": "[8]", "value": 5.9, "unit": "%"},
      {"measurement": "Activity", "setting": "[9]", "value": 5.6, "unit": "%"}
    ]}
  ]
}
